Data reported in ChEMBL document CHEMBL1687933, “Synthesis and pharmacological evaluation of fluorine-containing D₃ dopamine receptor ligands” (J Med Chem, 2011).
pKi: −log10 of the molar value.

Assays:
D(2) dopamine receptor = D(2) dopamine receptor (Homo sapiens, UniProt P14416); assay: Displacement of [125I]-IABN from human D2 receptor transfected in human HEK 293 cells by gamma-counting; type: cell-based, HEK293
How it was run: (§1)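 Nonspecific binding defined with 20 µM (+)-butaclamol. Inhibitor spans 5 log units at two points per decade, in triplicate. Filtration and gamma counting. One-site IC50 converted to Ki by Cheng–Prusoff. At least three independent experiments.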

D(3) dopamine receptor = D(3) dopamine receptor (Homo sapiens, UniProt P35462); assay: Displacement of [125I]-IABN from human D3 receptor transfected in human HEK 293 cells by gamma-counting; type: cell-based, HEK293; how it was run: as §1
D(4) dopamine receptor = target: T1, D(4) dopamine receptor (Homo sapiens, UniProt P21917); assay: Binding affinity to human D4 receptor transfected in human HEK293 cells by gamma-counting; type: cell-based; how it was run: as §1
T1 sequence (P21917 whole entry): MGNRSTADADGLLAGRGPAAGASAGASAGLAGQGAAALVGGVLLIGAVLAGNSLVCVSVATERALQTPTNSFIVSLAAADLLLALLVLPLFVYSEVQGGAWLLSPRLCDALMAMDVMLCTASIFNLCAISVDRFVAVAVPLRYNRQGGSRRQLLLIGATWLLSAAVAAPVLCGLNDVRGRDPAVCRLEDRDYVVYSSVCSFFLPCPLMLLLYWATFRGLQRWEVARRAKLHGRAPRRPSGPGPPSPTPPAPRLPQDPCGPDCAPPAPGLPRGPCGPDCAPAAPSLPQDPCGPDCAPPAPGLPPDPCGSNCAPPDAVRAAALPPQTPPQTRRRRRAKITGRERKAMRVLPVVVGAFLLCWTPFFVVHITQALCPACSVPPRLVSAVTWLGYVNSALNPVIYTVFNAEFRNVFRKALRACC

Homo sapiens = species on record: Homo sapiens; assay: Selectivity ratio of Ki for human D2 receptor to Ki for human D3 receptor
How it was run: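 Selectivity index is Ki(D2)/Ki(D3). Both Ki values come from [125I]IABN competition on membranes of HEK 293 cells stably expressing the human receptor. Incubation was 60 min at 37°C at pH 7.5, with Cheng–Prusoff correction.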

[1] = Partition coefficient, log P of the compound; type: physicochemical; details: octanol/water
[2] = target: Sigma non-opioid intracellular receptor 1 (Cavia porcellus, UniProt Q60492); assay: Displacement of [3H]-pentazocine from guinea pig sigma1 receptor by liquid scintillation counting
How it was run: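 Guinea pig brain membranes (~300 µg protein) incubated with ~5 nM (+)-[3H]-pentazocine for 90 min at room temperature in Tris-HCl/NaCl/EDTA pH 7.4. […] Filtration and scintillation counting. IC50 taken from a one-site fit.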

D(3) dopamine receptor, sequence (P35462 whole entry): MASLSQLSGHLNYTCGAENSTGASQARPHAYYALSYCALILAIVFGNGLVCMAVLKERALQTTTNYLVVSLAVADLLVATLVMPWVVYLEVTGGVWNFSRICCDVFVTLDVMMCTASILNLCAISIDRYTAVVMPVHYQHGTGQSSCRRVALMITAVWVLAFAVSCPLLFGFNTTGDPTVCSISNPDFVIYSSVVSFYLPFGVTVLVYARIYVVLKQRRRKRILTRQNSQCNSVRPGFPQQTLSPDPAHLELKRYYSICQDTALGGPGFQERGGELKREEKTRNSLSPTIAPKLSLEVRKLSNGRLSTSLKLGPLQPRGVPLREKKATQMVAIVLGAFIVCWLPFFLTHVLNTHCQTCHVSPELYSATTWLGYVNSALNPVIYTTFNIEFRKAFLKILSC
D(2) dopamine receptor, sequence (P14416 whole entry): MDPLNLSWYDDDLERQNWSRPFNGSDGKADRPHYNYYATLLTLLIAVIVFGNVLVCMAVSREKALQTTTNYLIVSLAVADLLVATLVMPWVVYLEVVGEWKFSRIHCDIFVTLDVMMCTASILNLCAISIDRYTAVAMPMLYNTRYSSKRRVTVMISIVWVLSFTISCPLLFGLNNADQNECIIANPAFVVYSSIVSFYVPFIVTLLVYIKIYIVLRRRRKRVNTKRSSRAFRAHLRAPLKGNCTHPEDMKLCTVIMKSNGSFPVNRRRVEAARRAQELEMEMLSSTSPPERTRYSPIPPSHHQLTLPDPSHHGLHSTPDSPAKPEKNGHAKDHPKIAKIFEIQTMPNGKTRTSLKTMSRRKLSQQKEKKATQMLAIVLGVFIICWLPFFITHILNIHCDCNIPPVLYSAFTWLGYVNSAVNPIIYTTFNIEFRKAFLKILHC
Sigma non-opioid intracellular receptor 1, sequence (Q60492 whole entry): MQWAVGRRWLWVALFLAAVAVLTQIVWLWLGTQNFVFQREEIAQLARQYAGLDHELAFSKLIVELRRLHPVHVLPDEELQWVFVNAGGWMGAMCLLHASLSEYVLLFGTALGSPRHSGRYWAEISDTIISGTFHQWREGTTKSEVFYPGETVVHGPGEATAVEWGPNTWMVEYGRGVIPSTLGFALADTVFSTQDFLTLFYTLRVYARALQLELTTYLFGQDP

pKi (D(2) dopamine receptor) | pKi (D(3) dopamine receptor) | pKi (D(4) dopamine receptor) | Ratio Ki (Homo sapiens) | logP [1] | pKi [2] | Compound
7.15 | 8.96 | 6.74 | 64 | 4.74 | 5.11 | O=C(NC/C=C/CN1CCN(c2ccccc2OCCF)CC1)c1ccc(-c2ccsc2)cc1
7.75 | 8.96 | 6.05 | 16.1 | 3.61 | 5.14 | O=C(NC/C=C/CN1CCN(c2ccccc2OCCF)CC1)c1ccc(CCF)cc1
7.45 | 8.44 |  | 9.8 | 3.83 |  | CN(C)c1ccc(C(=O)NC/C=C/CN2CCN(c3ccccc3OCCF)CC2)cc1
7.46 | 9.10 | 6.05 | 43 | 3.09 | 5.90 | COc1ccccc1N1CCN(CCCCNC(=O)c2ccc(N(C)C)cc2)CC1
7.28 | 8.38 | 5.68 | 12.2 | 2.72 | 5.31 | COc1ccccc1N1CCN(CCCCNC(=O)c2ccc(OCCOCCOCCF)cc2)CC1
6.88 | 7.60 |  | 5.2 | 3.43 |  | COc1ccccc1N1CCN(C/C=C/CNC(=O)c2ccc(CCF)cc2)CC1
7.82 | 9.28 | 6.00 |  | 3.73 | 5.36 | O=C(NCCCCN1CCN(c2ccccc2OCCF)CC1)c1ccc(OCCF)cc1
7.24 | 7.86 |  | 4.2 | 4.15 |  | COc1ccccc1N1CCN(C/C=C/CNC(=O)c2cc(Br)cc(OC)c2OCCF)CC1
7.57 | 8.96 | 5.85 | 25 | 3.48 | 5.32 | COc1ccccc1N1CCN(CCCCNC(=O)c2ccc(OCCF)cc2)CC1
 |  | 6.61 |  | 4.67 | 4.68 | O=C(NCCCCN1CCN(c2ccccc2OCCF)CC1)c1ccc(-c2ccsc2)cc1
7.82 | 9.19 | 6.05 |  | 3.75 | 5.71 | CN(C)c1ccc(C(=O)NCCCCN2CCN(c3ccccc3OCCF)CC2)cc1
7.67 | 8.16 |  | 3.1 | 3.68 |  | O=C(NCCCCN1CCN(c2ccccc2OCCF)CC1)c1ccc(CCF)cc1
7.26 | 8.21 |  | 8.9 | 3.55 |  | COc1ccccc1N1CCN(C/C=C/CNC(=O)c2ccc(OCCF)cc2)CC1
7.75 | 7.73 |  | 1 | 3.66 |  | COc1ccccc1N1CCN(C/C=C/CNC(=O)c2cc(C)ccc2OCCF)CC1
7.42 | 8.08 |  | 4.5 | 3.81 |  | O=C(NC/C=C/CN1CCN(c2ccccc2OCCF)CC1)c1ccc(OCCF)cc1
7.26 | 8.62 | 6.09 |  | 2.94 | 5.45 | COc1ccccc1N1CCN(CCCCNC(=O)c2ccc(CCF)cc2)CC1
7.23 | 7.74 |  | 3.3 | 3.16 |  | COc1ccccc1N1CCN(C/C=C/CNC(=O)c2ccc(OCCOCCF)cc2)CC1
7.88 | 7.96 |  | 1.2 | 4.73 |  | COc1ccccc1N1CCN(C/C=C/CNC(=O)c2cc(I)ccc2OCCF)CC1
7.85 | 8.60 |  |  | 3.34 |  | O=C(NCCCCN1CCN(c2ccccc2OCCF)CC1)c1ccc(OCCOCCF)cc1
7.87 | 7.87 |  | 1 | 4.49 |  | COc1ccccc1N1CCN(C/C=C/CNC(=O)c2cc(Br)ccc2OCCF)CC1
 | 8.21 |  |  | 3.08 |  | COc1ccccc1N1CCN(CCCCNC(=O)c2ccc(OCCOCCF)cc2)CC1
7.19 | 7.71 |  | 3.3 | 3.41 |  | O=C(NC/C=C/CN1CCN(c2ccccc2OCCF)CC1)c1ccc(OCCOCCF)cc1
7.50 | 8.28 |  | 6.1 | 2.98 |  | O=C(NCCCCN1CCN(c2ccccc2OCCF)CC1)c1ccc(OCCOCCOCCF)cc1
